The source of these data is ChEMBL document CHEMBL1154522, “Aryl sulfamates are broad spectrum inactivators of sulfatases: effects on sulfatases from various sources” (Bioorg Med Chem Lett, 2009).

Assay [1] concerns Haliotis corrugata. Description: Ratio of Vmax/Km for abalone entrails type 8 recombinant sulfatase expressed in Escherichia coli.
In assay [2] the test system is Helix pomatia. Description: Activity at Helix pomatia type H1 recombinant sulfatase expressed in Escherichia coli. In short, it runs like this:
(§1)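 Hydrolysis of potassium 4-nitrophenyl sulfate followed by release of 4-nitrophenol; Vmax is expressed per mg protein and Km in mM; Vmax/Km is derived from these.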

Assay [3] deals with Haliotis corrugata. Description: Activity at abalone entrails type 8 recombinant sulfatase expressed in Escherichia coli assessed per mg of protein. The gist of the method: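 Crude limpet or abalone enzyme hydrolysing potassium 4-nitrophenyl sulfate; 4-nitrophenol release read at 410 nm; 10 mM α-cyclodextrin added to raise sensitivity (Δε410 14400 M−1 cm−1 at pH 7); Vmax per mg protein, Km in mM.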

Assay [4] concerns Patella vulgata. Description: Activity at Patella vulgata type 5 recombinant sulfatase expressed in Escherichia coli.
In assay [5] the target is Arylsulfatase (Pseudomonas aeruginosa (strain ATCC 15692 / PAO1 / 1C / PRS 101 / LMG12228)) (UniProt P51691). Description: Ratio of Vmax/Km for Pseudomonas aeruginosa recombinant arylsulfatase A expressed in Escherichia coli. The gist of the method:
as §1

Assay [6] deals with Helix pomatia. The assay can be described thus: Ratio of Vmax/Km for Helix pomatia type H1 recombinant sulfatase expressed in Escherichia coli. The gist of the method:
as §1

In assay [7] the test system is Helix pomatia. The assay can be described thus: Activity at Helix pomatia type H1 recombinant sulfatase expressed in Escherichia coli assessed per mg of protein. In short, it runs like this: as §1
Assay [8] concerns Haliotis corrugata. Description: Activity at abalone entrails type 8 recombinant sulfatase expressed in Escherichia coli.
Assay [9] relates to Haliotis corrugata. Description: Ratio of Kinact to Ki for abalone entrails type 8 recombinant sulfatase expressed in Escherichia coli by fast phase inactivation.
In assay [10] the test system is Patella vulgata. Description: Ratio of Kinact to Ki for Patella vulgata type 5 recombinant sulfatase expressed in Escherichia coli. The gist of the method:
(§2)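 Limpet sulfatase at pH 7 with 0–12.5 mM sulfamate; semi-logarithmic plots of residual activity over time, inactivation rates replotted against concentration to give Ki and kinact.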

The subject of assay [11] is Helix pomatia. Description: Ratio of Kinact to Ki for Helix pomatia type H1 recombinant sulfatase expressed in Escherichia coli. In short, it runs like this: (§3)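 Snail sulfatase incubated at pH 7 with 0–500 µM 3-nitrophenyl sulfamate; residual activity plotted semi-logarithmically against time, and pseudo-first-order rates replotted against inactivator concentration to fit Ki and kinact (E + I ⇌ E·I → E–P).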

The subject of assay [12] is Patella vulgata. The assay can be described thus: Inhibition of Patella vulgata type 5 recombinant sulfatase expressed in Escherichia coli. The gist of the method: as §2
In assay [13] the test system is Patella vulgata. The assay can be described thus: Protection against inactivation in Patella vulgata type 5 recombinant sulfatase expressed in Escherichia coli assessed as ratio of residual enzyme activity to initial activity at 1 mM after 20 seconds using 4-nitrophenyl sulfate as substrate. In short, it runs like this:
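Limpet sulfatase given 1 mM sulfamate at pH 7 with or without 79 mM 4-nitrophenyl sulfate; residual activity assayed 20 s after inactivator addition, expressed as vres/v0 against an untreated control.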

In assay [14] the target is Arylsulfatase (Pseudomonas aeruginosa (strain ATCC 15692 / PAO1 / 1C / PRS 101 / LMG12228)) (UniProt P51691). The assay can be described thus: Ratio of Kinact to Ki for Pseudomonas aeruginosa recombinant arylsulfatase A expressed in Escherichia coli.
For assay [15], the system named is Haliotis corrugata. The assay can be described thus: Ratio of Kinact to Ki for abalone entrails type 8 recombinant sulfatase expressed in Escherichia coli by slow phase inactivation.
Assay [16] deals with Helix pomatia. The assay can be described thus: Inhibition of Helix pomatia type H1 recombinant sulfatase expressed in Escherichia coli. The gist of the method: as §3
For assay [17], the system named is Haliotis corrugata. The assay can be described thus: Inhibition of abalone entrails type 8 recombinant sulfatase expressed in Escherichia coli by fast phase inactivation.
Assay [18] relates to Haliotis corrugata. The assay can be described thus: Protection against inactivation in abalone entrails type 8 recombinant sulfatase expressed in Escherichia coli assessed as ratio of residual enzyme activity to initial activity at 0.5 mM after 25 seconds using 4-nitrophenyl sulfate as substrate. In short, it runs like this: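 Abalone sulfatase given 0.5 mM sulfamate at pH 7 with or without 30 mM 4-nitrophenyl sulfate; residual activity assayed 25 s after inactivator addition, expressed as vres/v0 against an untreated control.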

Assay [19] concerns Haliotis corrugata. Description: Inhibition of abalone entrails type 8 recombinant sulfatase expressed in Escherichia coli by slow phase inactivation.
Assay [20] deals with Arylsulfatase (Pseudomonas aeruginosa (strain ATCC 15692 / PAO1 / 1C / PRS 101 / LMG12228)) (UniProt P51691). The assay can be described thus: Inhibition of Pseudomonas aeruginosa recombinant arylsulfatase A expressed in Escherichia coli.

SMILES strings stand for the structures.

Chain of Arylsulfatase (Pseudomonas aeruginosa (strain ATCC 15692 / PAO1 / 1C / PRS 101 / LMG12228)) (P51691 whole entry): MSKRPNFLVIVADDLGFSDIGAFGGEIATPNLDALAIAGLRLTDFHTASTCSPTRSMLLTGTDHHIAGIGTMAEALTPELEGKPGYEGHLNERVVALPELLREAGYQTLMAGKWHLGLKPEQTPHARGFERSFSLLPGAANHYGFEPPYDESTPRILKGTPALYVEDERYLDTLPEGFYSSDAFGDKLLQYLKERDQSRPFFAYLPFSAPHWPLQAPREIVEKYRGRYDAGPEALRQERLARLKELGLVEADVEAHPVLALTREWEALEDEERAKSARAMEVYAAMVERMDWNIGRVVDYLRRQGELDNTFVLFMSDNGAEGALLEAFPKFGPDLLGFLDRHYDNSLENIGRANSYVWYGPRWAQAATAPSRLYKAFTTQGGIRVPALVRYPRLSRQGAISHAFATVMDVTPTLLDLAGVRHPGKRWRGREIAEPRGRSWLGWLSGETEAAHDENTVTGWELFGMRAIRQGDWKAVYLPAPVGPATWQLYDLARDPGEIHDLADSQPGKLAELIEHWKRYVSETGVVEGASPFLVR

Broadly, the Km is the substrate concentration at which the rate is half of its maximum. What is called Vmax is the rate approached at saturating substrate. As to `O=[N+]([O-])c1ccc(OS(=O)(=O)O)cc1`, the values for the Vmax/Km in assay [1], in [5] and in assay [6] were 0.066, 7900 and 0.157, respectively. Moreover, the Km in [2] is 2030 µM; in assay [4], 10 mM; in assay [8] it was 10.2 mM. The Vmax in assay [3] is 0.68 mmol/min/mg; in [7] it was 0.319 mmol/min/mg.

Regarding `NS(=O)(=O)Oc1cccc([N+](=O)[O-])c1`, the Ratio in assay [9] came out at 0.043 s⁻¹ mM⁻¹; in [10], 0.038 s⁻¹ mM⁻¹; in assay [11] it was 1.19 s⁻¹ mM⁻¹; in [13], 0.91; in assay [14] it was 480 s⁻¹ mM⁻¹; in [15], 0.0005 s⁻¹ mM⁻¹. The Ratio in assay [18] amounted to 1.01. The T1/2 in [12] was 18 s; in [16] it was 17 s; in assay [17], 10 s; in assay [19] it was 4.28 min; in assay [20] it was 11 s.
